Compound activity from PubChem BioAssay.
The list is not random: actives were taken first. Their share in the collection is about 1.5%.
NTR1 agonist – agonists of human neurotensin receptor NTR1; 330,000 compounds, 0.17% hits; NTR1-U2OS beta-arrestin-GFP spot imaging, agonist mode; activation, % at 20 µM;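 active = activation at or above 40% of the spot to cytoplasm intensity ratio, with at least 20 cells analyzed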;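 also: 0% = DMSO without peptide and 100% = 100 nM NTR1 peptide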
APJ antag – APJ receptor antagonism; CHO-K1 APJ beta-arrestin complementation, luminescence; inhibition, % at 20 µM; 330,000 compounds, 0.32% hits; AID 2521;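 active = inhibition above about 40% at 20 µM, limit read from the data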;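 also: cells challenged with 10 nM apelin-13 agonist together with compound; plate controls were apelin-13 plus DMSO wells for no effect and DMSO wells lacking apelin-13 for full effect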
APJ agonist – agonists of human APJ apelin receptor; P35414; CHO-K1 APJ PathHunter beta-arrestin, luminescence; 0% DMSO wells, 100% apelin; activation, % at 20 µM; 330,000 compounds, 0.11% hits; AID 2520;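 active = activation more than six SD over the plate average, tested at 20 µM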;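 also: 0% = DMSO alone and 100% = apelin-13 at 10 nM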
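system = engineered CHO-K1 APJ arrestin reporter cells | input = 1000 cells per well | timing = overnight seeding, 90 min compound at 25 °C, 1 h detection | measured by = enzyme-fragment complementation luminescence | read-out = beta-arrestin recruitment to APJ as agonist activity, luminescent signal | control set = negative DMSO alone, positive Apelin-13 at 10 nM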
CXCR6 inh – inhibitors of human CXCR6 receptor; 360,000 compounds, 0.36% hits; inhibition, % at 20 µM; CHO-K1 PathHunter CXCR6 beta-arrestin, luminescence; O00574; in the data active = inhibition above about 34%, passing the limit was not always enough;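 also: antagonist mode with CXCL16 agonist at 10 nM final; 0% = 10 nM CXCL16 with DMSO and 100% = unstimulated wells without agonist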
CCR6 antagonist – blocks CCL20-driven beta-arrestin recruitment at human CCR6; P51684; CHO-K1 CCR6 PathHunter beta-arrestin, luminescence, CCL20-stimulated; inhibition, % at 20 µM; 340,000 compounds, 0.49% hits; AID 493098;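 active = compounds whose inhibition of the agonist-driven luminescence signal at 20 µM reaches about 50%, limit read from the data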;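 also: cells stimulated with CCL20 at 14 nM final; plate controls were DMSO with CCL20 for no effect and DMSO without agonist for full effect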
HTR2A ag – mouse HTR2A agonism via beta-arrestin recruitment; CHO-K1 mHTR2A beta-arrestin complementation, luminescence; percent of 30 µM serotonin response; P35363; activation, % at 7.6 µM; 360,000 compounds, 0.66% hits; AID 624169;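 active = activation above a run cutoff, the mean activation of all tested compounds plus 3 SD, cut at about 14% in these data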;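 also: 0% = plate median of compound wells and 100% = 30 µM serotonin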
Target sequence (P35363 whole entry, looked up): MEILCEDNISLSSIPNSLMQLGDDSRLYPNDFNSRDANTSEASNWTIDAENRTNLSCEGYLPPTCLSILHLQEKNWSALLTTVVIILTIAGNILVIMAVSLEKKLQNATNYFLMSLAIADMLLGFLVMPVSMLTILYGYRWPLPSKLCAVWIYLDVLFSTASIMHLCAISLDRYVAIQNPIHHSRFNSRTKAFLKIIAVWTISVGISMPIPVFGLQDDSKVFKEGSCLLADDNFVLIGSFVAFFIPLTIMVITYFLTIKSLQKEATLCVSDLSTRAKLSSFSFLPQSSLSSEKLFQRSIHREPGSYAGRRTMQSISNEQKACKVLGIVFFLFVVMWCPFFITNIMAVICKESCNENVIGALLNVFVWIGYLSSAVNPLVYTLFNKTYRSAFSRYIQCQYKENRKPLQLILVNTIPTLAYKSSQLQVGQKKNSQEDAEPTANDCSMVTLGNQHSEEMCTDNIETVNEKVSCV
MOR ag counter – OPRM1 agonism in mouse HTR2A counterscreen; shares compounds with HTR2A ag; U2OS OPRM1 beta-arrestin PathHunter, luminescence; DMSO 0%, DAMGO 9.3 µM 100%; activation, % at 9.3 µM; 2,300 compounds, 5.3% hits; AID 624380;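 active = mean activation above the mean of DMSO-only wells plus 3 SD, cut at about 0.5% in these data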
HTR2A ag conf – mouse HTR2A agonism confirmed | 2,300 compounds, 19% hits | CHO-K1 PathHunter beta-arrestin recruitment, luminescence; DMSO 0%, 30 µM serotonin 100% | shares compounds with HTR2A ag | activation, % at 7.6 µM;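 active = mean activation across triplicates above the hit threshold derived in the original primary screen, cut at about 15% in these data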
An asterisk follows results filed as active; nt = no result shown; ! = not active in a repeat.

SMILES	NTR1 agonist	APJ antag	APJ agonist	CXCR6 inh	CCR6 antagonist	HTR2A ag	MOR ag counter	HTR2A ag conf
CCSc1ncc(CO)c(N)n1	-0.8	-4.1	-3.0	-1.4	5.7	-4.1	nt	nt
O=C(NNc1c2ccccc2nc2ccccc12)c1ccc(O)cc1O	9.3	19.9	-3.6	33.4	49.6	-6.0	nt	nt
Cc1cccc(NS(=O)(=O)c2ccc3c(c2)CCC(=O)N3)c1	2.6	-12.3	-0.3	6.2	-3.3	16.0*!	-0.4	4.8
O=C1C(Cl)=C(O)C2(Cl)C(Cl)=C(Cl)C12Cl (centres undefined)	nt	nt	nt	-6.0	10.6	-3.1	nt	nt
CN(CC(=O)Nc1c(Cl)cccc1Cl)CC(=O)N1CCc2ccccc21	nt	nt	nt	-7.2	nt	7.4	nt	nt
O=C(O)c1ccc(-n2nc(C(F)(F)F)c3c2CCCC3)cc1	0.7	0.9	-3.9	3.8	2.9	1.0	nt	nt
COc1ccc2oc(C(=O)N3CCN(C(=O)c4ccco4)CC3)c(C)c2c1	-1.0	22.2	-3.1	-11.0	-0.9	14.5*	-0.5	-2.0
NS(=O)(=O)c1ccc(-n2nc(C(=O)O)cc2-c2ccc(Cl)cc2)cc1	0.6	20.1	-1.5	7.8	5.3	-0.2	nt	nt
COc1ccc(S(=O)(=O)N2CCCCC2)cc1NC(=O)CCOc1cc(C)ccc1C	0.7	-2.5	-3.8	4.7	15.4	-4.2	nt	nt
O=C(CNC(=O)c1ccc2c(c1)OCCO2)N/N=C/c1ccc([N+](=O)[O-])cc1	0.3	-5.6	1.8	-12.1	-11.0	-2.8	nt	nt
O=C(O)c1ccc(N=Nc2c(O)[nH]c3ccc(Br)cc23)cc1	1.6	24.6	-6.2	11.5	19.8	-7.5	nt	nt
COC(=O)[C@H](CCSC)NC(=O)Nc1ccc(C)cc1C	0.1	-7.1	-4.1	8.0	-7.2	4.4	nt	nt
Oc1ccccc1/C=N/n1c2ccccc2c2ccccc21	1.6	16.7	-4.2	0.2	1.5	15.8*	0.4	1.7
O=C(CN1C(=O)NC(Cc2ccccc2)C1=O)Nc1ccccc1OC(F)F (centres undefined)	-0.8	27.8	-6.9	1.7	3.9	17.6*	-0.3	-0.1
CN(C)CCCn1c(NC(=O)C2CCCCC2)nc2ccccc21	-0.7	-15.1	-2.0	3.5	17.3	20.2*	-0.6	4.3
Cc1cc(C(C)(C)C)c(O)c(C)c1CC1=NCCN1	3.8	23.5	-3.1	7.2	4.7	31.8*	-0.7	41.2*
CC(=NNS(=O)(=O)c1cccc([N+](=O)[O-])c1)c1ccc(-n2ccnc2)cc1	2.1	2.7	-0.7	7.1	10.8	15.3*	-0.7	-5.3
CCOc1ccc(S(=O)(=O)NC(C)C)cc1C(N)=O	-1.5	3.6	-2.3	-5.9	-2.3	-1.6	nt	nt
CCOC(=O)C1CCN(C(=O)CSCc2nc(-c3ccc(OCC)cc3)oc2C)CC1	0.2	4.8	5.3	-5.7	9.8	16.2*	-0.5	-0.3
FC(F)(F)c1ccccc1NC(=S)NC1CCN(Cc2ccccc2)CC1	1.6	6.9	-1.7	-2.0	14.7	16.9*	-0.7	-4.6
O=C(NCc1ccncc1)c1ccc(S(=O)(=O)Nc2ccccc2)cc1	-0.3	21.3	-2.9	-18.1	19.9	14.6*	-0.5	-5.0
CC(C)C(=O)Nc1ccc(C(=O)NNC(=S)NC(=O)c2ccco2)cc1	2.2	16.9	-2.5	6.0	25.1	15.2*	-0.6	2.0
COc1ccccc1OCCNC(=O)c1ccc(C)o1	0.5	12.2	-1.2	-2.2	1.7	15.4*	-0.5	0.5
O=C(O)CSc1ccn(Cc2ccccc2)c1	nt	nt	nt	-3.7	nt	-8.1	nt	nt
Cc1ccc(SCn2nnc3ccccc3c2=O)c(C)c1	0.7	0.9	-2.0	5.1	13.7	24.7*	-0.2	-0.1
SMILES	NTR1 agonist	APJ antag	APJ agonist	CXCR6 inh	CCR6 antagonist	HTR2A ag	MOR ag counter	HTR2A ag conf
CC(=O)c1ccc(S(=O)(=O)N2CCN(CCOc3ccc(Br)cc3)CC2)cc1	3.7	5.3	-1.3	-7.0	10.3	-8.4	nt	nt
COc1ccc(-c2cc(C(=O)N3CCCCC3)no2)cc1OC	4.5	-9.5	-5.0	2.5	-7.8	0.7	nt	nt
NS(=O)(=O)c1ccc(CCNC(=O)COC(=O)/C=C/c2cc(Br)ccc2F)cc1	0.8	3.2	-3.2	-6.3	-6.4	-1.1	nt	nt
CC(=O)SCC(Cc1ccccc1)C(=O)NCC(=O)OCc1ccccc1 (centres undefined)	1.4	5.2	-3.3	nt	nt	nt	nt	nt
CCc1ccccc1NC(=O)N1CCc2ccccc21	0.7	-11.5	-3.1	6.8	5.0	16.5*	-0.5	-4.1
C[C@H]1CCCCO[C@H](CN(C)Cc2ccccc2)[C@@H](C)CN([C@@H](C)CO)C(=O)c2cc(NC(=O)CCC(F)(F)F)ccc2O1	nt	nt	nt	12.7	nt	23.4*	-0.6	-0.2
O=C(NCc1ccccn1)c1ccccc1OCc1ccccc1Cl	nt	nt	nt	5.5	nt	23.6*	-0.4	-6.3
COc1ccc2cc3cc(C(=O)NCc4cccnc4)oc3nc2c1	-1.3	-10.4	-1.7	5.8	9.3	1.1	nt	nt
CCOCCn1c(CN2CCN(CC)CC2)nc2c1c(=O)n(C)c(=O)n2C	1.0	2.2	-0.7	3.9	5.8	48.3*	-0.5	-0.6
C[C@H](NC(=O)c1ccccc1)C(=O)N1CCN(Cc2ccc3c(c2)OCO3)CC1	-1.3	16.6	-1.5	-4.0	11.3	-4.6	nt	nt
CC1CCCCN1C(=O)C(=O)c1cn(CC(=O)N2CCCC2)c2ccccc12 (centres undefined)	-0.3	-4.4	-1.3	-9.0	9.1	-2.4	nt	nt
Cc1cc(C)nc(NN2C(=O)C=CC2=O)n1	-1.4	0.6	0.1	5.8	0.6	2.1	nt	nt
COC(=O)NCCc1cc(OC)c(OC)cc1S(=O)(=O)N1CC(=O)Nc2ccccc21	0.2	6.0	-3.0	7.1	7.9	15.1*	-0.5	-0.8
O=C(NCC1CCCCC1)c1cccc(Br)c1	-0.4	0.8	1.2	6.1	17.3	6.1	nt	nt
C=CCn1c(SCc2nc3ccccc3[nH]2)nnc1-c1ccccn1	7.4	-0.5	-0.6	0.3	-9.1	18.7*	-0.7	-4.1
Cc1cc(C)c(OCC(=O)OCC(=O)N(C)C2CCS(=O)(=O)C2)c(C)c1 (centres undefined)	-0.7	-7.5	-5.5	-4.5	12.9	-5.6	nt	nt
